Source: ChEMBL document CHEMBL5325427
≈ marks a conversion by molar mass, not a printed value. Calls of active or inactive are those of the source. The calls are words filed in the database; no cut-off is given here.

Assays:
[1] = target: Replicase polyprotein 1ab (Severe acute respiratory syndrome coronavirus 2) (UniProt P0DTD1); experiment: Inhibition of SARS-CoV-2 3CLpro at 10 ug/ml preincubated with enzyme for 30 mins followed by substrate addition and measured after 4 hrs by fluorescence based analysis; settings: dose 10.0 µg/ml, time 4.5 hrs
Procedure, shortened: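 Recombinant SARS-CoV-2 3CLpro (1.5 ng/μl) was pre-incubated with compound 30 min at RT. Fluorogenic substrate was added to a final 40 μM and incubated 4 h at RT. Fluorescence was read at Ex 360/Em 460 nm. Wells were run in triplicate and blank was subtracted.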

[2] = Stability in human microsomes assessed as compound remaining at 1 uM measured after 60 mins in absence of NADPH by LC-MS-MS analysis; type: ADME, Microsome; settings: read-out: Stability
Procedure, shortened: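 Compound was incubated in liver microsomes without NADPH. Percent remaining was measured after 60 min.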

SARS-CoV-2 [3] = experiment: Antiviral activity against SARS CoV-2 infected in human Caco-2 cells assessed as reduction in IL-6 expression at 20 ug/ml preincubated with cells for 24 hrs followed by viral infection and measured after 3 to 12 hrs by real-time PCR assay; type: functional, organism-based; settings: Severe acute respiratory syndrome coronavirus 2, dose 20.0 µg/ml, time lower 27.0 hrs, time upper […]
SARS-CoV-2 [4] = experiment: Antiviral activity against SARS-CoV-2 NRC-03-nhCoV infected in african green monkey Vero E6 cells assessed as inhibition of viral growth pre-infected cells with virus for 1 hr followed by compound addition for 1 hr and measured after 72 hrs by crystal violet staining based analysis; type: functional, organism-based; settings: Severe acute respiratory syndrome coronavirus 2, NRC-03-nhCoV, Vero C1008
[5] = Toxicity in Balb/c mouse assessed as histological changes in kidney by measuring toxicity score at 12.5 to 25 mg/kg by H and E staining based analysis; type: organism-based; settings: in vivo, dose 12.5-25 mg/kg
Procedure, shortened: (§1)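 After the 14-day daily intraperitoneal dosing (12.5 or 25 mg/kg, female Balb/c), liver, kidney, spleen, heart and lung were fixed 24 h in 10% neutral-buffered formalin and paraffin-embedded. Sections of 4 μm were stained with H&E. Lesions were scored nil 0, mild 1, moderate 2, severe 3.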

[6] = Toxicity in Balb/c mouse assessed as change in histological variation in liver at 12.5 to 25 mg/kg by H and E staining based analysis; type: organism-based; settings: in vivo, dose 12.5-25 mg/kg; procedure, shortened: as §1
[7] = Toxicity in Balb/c mouse assessed as effect on gamma GT at 12.5 to 25 mg/kg; type: organism-based; settings: in vivo, dose 12.5-25 mg/kg
Procedure, shortened: (§2)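 Female Balb/c mice were randomised to vehicle (0.5% DMSO in PBS) or 12.5 or 25 mg/kg intraperitoneally daily for 14 days, then followed 12 days after treatment. Body weight, haematology and blood chemistry were compared with vehicle controls; n = 3–5.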

[8] = Toxicity in Balb/c mouse assessed as histological changes in lung by measuring toxicity score at 12.5 to 25 mg/kg by H and E staining based analysis; type: organism-based; settings: in vivo, dose 12.5-25 mg/kg; procedure, shortened: as §1
[9] = Stability in CD-1 mouse liver microsomes assessed as half life at 1 uM in presence of NADPH by LC-MS-MS analysis; type: ADME, Microsome
[10] = target: Replicase polyprotein 1ab (Severe acute respiratory syndrome coronavirus 2, UniProt P0DTD1); experiment: Inhibition of recombinant SARS CoV-2 PL protease incubated for 2 hrs followed by substrate addition and measured after 1 hr by fluorescence based analysis
SARS-CoV-2 [11] = experiment: Antiviral activity against SARS CoV-2 HCoV-19/Egypt/NRC-1/2020 infected in human Caco-2 cells assessed as inhibition of ORFb1 RNA at 20 ug/ml pre-infected with virus for 1 hr followed by cell addition for 1 hr and measured after 1 to 12 hrs by RT-PCR analysis relative to control; type: functional; settings: Severe acute respiratory syndrome coronavirus 2, HCoV-19/Egypt/NRC-1/2020, Caco-2, time 3-14 hrs
[12] = Toxicity in Balb/c mouse assessed as effect on body weight loss at 12.5 to 25 mg/kg, ip administered as multiple dose measured upto 15 days; type: organism-based; settings: in vivo, 360 h, dose 12.5-25 mg/kg, time < 15 day; procedure, shortened: as §2
SARS-CoV-2 [13] = experiment: Antiviral activity against SARS- CoV-2 infected in Vero E6 cells assessed as virucidal activity pretreated with cells for 24 hrs followed by viral infection for 1 hr and measured after 1 hr by plaque assay relative to control; type: functional, Severe acute respiratory syndrome coronavirus 2; settings: time 26 hrs
[14] = Toxicity in Balb/c mouse assessed as change in histological variation in lung at 12.5 to 25 mg/kg by H and E staining based analysis; type: organism-based; settings: in vivo, dose 12.5-25 mg/kg; procedure, shortened: as §1
[15] = Toxicity in Balb/c mouse assessed as effect on total protein at 12.5 to 25 mg/kg; type: organism-based; settings: in vivo, dose 12.5-25 mg/kg; procedure, shortened: as §2
SARS-CoV-2 [16] = experiment: Antiviral activity against SARS CoV-2 HCoV-19/Egypt/NRC-1/2020 infected in human Caco-2 cells assessed as reduction in spike RNA expression at 20 ug/ml pre-infected with virus for 1 hr followed by cell addition for 1 hr and measured after 6 to 12 hrs by RT-PCR analysis; type: functional, organism-based; settings: Severe acute respiratory syndrome coronavirus 2, dose 20.0 µg/ml, time 8-14 hrs
[17] = Stability in human liver microsomes assessed as half life at 1 uM in presence of NADPH by LC-MS-MS analysis; type: ADME, Microsome
[18] = Toxicity in Balb/c mouse assessed as change in histological variation in heart at 12.5 to 25 mg/kg by H and E staining based analysis; type: organism-based; settings: in vivo, dose 12.5-25 mg/kg; procedure, shortened: as §1
[19] = Toxicity in Balb/c mouse assessed as effect on ALP at 12.5 to 25 mg/kg; type: organism-based; settings: in vivo, dose 12.5-25 mg/kg; procedure, shortened: as §2

SMILES: COc1ccc2[nH]c3c(c2c1)C[C@]1(OC)CC[C@H]2c4[nH]c5ccccc5c4CCN2[C@@H]1C3
- inhibition [1]: inactive
- remaining at 1 h, 1 µM [2]: 102%
- Activity (SARS-CoV-2 [3]): Active
- IC50 (SARS-CoV-2 [4]): 12.1 µg/mL (≈ 28.3 µM)
- Activity [5]: 0
- Activity [6]: Non-Toxic
- Activity [7]: Non-Toxic
- Activity [8]: 0
- t1/2 [9]: > 1 h
- IC50 [10]: 91.2 nM
- inhibition at 20 µg/mL (SARS-CoV-2 [11]): > 70%
- Activity [12]: Non-Toxic
- Activity (SARS-CoV-2 [13]): >90%
- Activity [14]: Non-Toxic
- Activity [15]: Non-Toxic
- Activity (SARS-CoV-2 [16]): Active
- t1/2 [17]: > 1 h
- Activity [18]: Non-Toxic
- Activity [19]: Non-Toxic
